Measurements as given in ChEMBL document CHEMBL3774346, “Rational design, synthesis and biological evaluation of 1,3,4-oxadiazole pyrimidine derivatives as novel pyruvate dehydrogenase complex E1 inhibitors” (Bioorg Med Chem, 2016).

test system: Alternaria solani; test: Antifungal activity against Alternaria solani at 100 ug/ml; assay type: functional

| SMILES | inhibition at 100 µg/mL |
| --- | --- |
| Cc1ncc(Cn2cc(CSc3nnc(-c4sc(N)nc4C(F)(F)F)n3N)nn2)c(N)n1 | 21% |
| Cc1ncc(Cn2cc(CSc3nnc(-c4ccccc4F)o3)nn2)c(N)n1 | 40% |
| Cc1ncc(Cn2cc(CSc3nnc(-c4ccc([N+](=O)[O-])cc4)o3)nn2)c(N)n1 | 60% |
| Cc1ncc(Cn2cc(CSc3nnc(-c4ccc(F)cc4)o3)nn2)c(N)n1 | 44% |
| Cc1ncc(Cn2cc(CSc3nnc(-c4ccc(Cl)cc4)o3)nn2)c(N)n1 | 60% |
| CNc1nc(C)c(-c2nnc(SCc3cn(Cc4cnc(C)nc4N)nn3)n2N)s1 | 25% |

test system: Colletotrichum orbiculare; test: Antifungal activity against Colletotrichum orbiculare at 100 ug/ml; assay type: functional

| SMILES | inhibition at 100 µg/mL |
| --- | --- |
| Cc1ncc(Cn2cc(CSc3nnc(-c4sc(N)nc4C(F)(F)F)n3N)nn2)c(N)n1 | 35% |
| Cc1ncc(Cn2cc(CSc3nnc(-c4ccccc4F)o3)nn2)c(N)n1 | 32% |
| Cc1ncc(Cn2cc(CSc3nnc(-c4ccc([N+](=O)[O-])cc4)o3)nn2)c(N)n1 | 35% |
| Cc1ncc(Cn2cc(CSc3nnc(-c4ccc(F)cc4)o3)nn2)c(N)n1 | 32% |
| Cc1ncc(Cn2cc(CSc3nnc(-c4ccc(Cl)cc4)o3)nn2)c(N)n1 | 52% |
| CNc1nc(C)c(-c2nnc(SCc3cn(Cc4cnc(C)nc4N)nn3)n2N)s1 | 16% |

test system: Rhizoctonia solani; test: Antifungal activity against Rhizoctonia solani at 100 ug/ml; assay type: functional

| SMILES | inhibition at 100 µg/mL |
| --- | --- |
| Cc1ncc(Cn2cc(CSc3nnc(-c4sc(N)nc4C(F)(F)F)n3N)nn2)c(N)n1 | 11% |
| Cc1ncc(Cn2cc(CSc3nnc(-c4ccccc4F)o3)nn2)c(N)n1 | 0% |
| Cc1ncc(Cn2cc(CSc3nnc(-c4ccc([N+](=O)[O-])cc4)o3)nn2)c(N)n1 | 55% |
| Cc1ncc(Cn2cc(CSc3nnc(-c4ccc(F)cc4)o3)nn2)c(N)n1 | 0% |
| Cc1ncc(Cn2cc(CSc3nnc(-c4ccc(Cl)cc4)o3)nn2)c(N)n1 | 46% |
| CNc1nc(C)c(-c2nnc(SCc3cn(Cc4cnc(C)nc4N)nn3)n2N)s1 | 17% |

test system: Botrytis cinerea; test: Antifungal activity against Botrytis cinerea at 100 ug/ml; assay type: functional

| SMILES | inhibition at 100 µg/mL |
| --- | --- |
| Cc1ncc(Cn2cc(CSc3nnc(-c4sc(N)nc4C(F)(F)F)n3N)nn2)c(N)n1 | 20% |
| Cc1ncc(Cn2cc(CSc3nnc(-c4ccccc4F)o3)nn2)c(N)n1 | 28% |
| Cc1ncc(Cn2cc(CSc3nnc(-c4ccc([N+](=O)[O-])cc4)o3)nn2)c(N)n1 | 45% |
| Cc1ncc(Cn2cc(CSc3nnc(-c4ccc(F)cc4)o3)nn2)c(N)n1 | 60% |
| Cc1ncc(Cn2cc(CSc3nnc(-c4ccc(Cl)cc4)o3)nn2)c(N)n1 | 45% |
| CNc1nc(C)c(-c2nnc(SCc3cn(Cc4cnc(C)nc4N)nn3)n2N)s1 | 11% |

test system: not listed separately; test: Inhibition of Escherichia coli PDHc-E1 expressed in Escherichia coli TB1 using sodium pyruvate as substrate and ThDP after 3 mins by 2,6-DCPIP based microplate reader method
Procedure, shortened: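 The enzyme (7.1 µM) was preincubated 3 min at 37 °C with varied inhibitor in 50 mM K3PO4 pH 7.2, 2.0 mM pyruvate and 0.8 mM 2,6-DCPIP. ThDP (0–200 µM) started the reaction, read as A600 decrease. IC50 came from a Hill fit of initial rates.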

| SMILES | IC50 |
| --- | --- |
| Cc1ncc(Cn2cc(COc3ccccc3)nn2)c(N)n1 | 55.1 µM |
| Cc1ncc(Cn2cc(COc3ccc(Cl)cc3)nn2)c(N)n1 | 26.4 µM |
| Cc1ncc(Cn2cc(COc3ccccc3[N+](=O)[O-])nn2)c(N)n1 | 36.3 µM |
| Cc1ncc(Cn2cc(CSc3nnc(-c4ccccc4Cl)o3)nn2)c(N)n1 | 12.4 µM |
| Cc1ncc(Cn2cc(COc3ccc(Cl)cc3Cl)nn2)c(N)n1 | 18.7 µM |
| Cc1ncc(Cn2cc(CSc3nnc(-c4ccccc4F)o3)nn2)c(N)n1 | 19.2 µM |
| Cc1ncc(Cn2cc(CSc3nnc(-c4ccc(Cl)cc4Cl)o3)nn2)c(N)n1 | 13.2 µM |

Compounds with a lower IC50, results first:

| IC50 | SMILES |
| --- | --- |
| 8.8 µM | Cc1ncc(Cn2cc(COc3ccc([N+](=O)[O-])cc3)nn2)c(N)n1 |
| 5.03 µM | Cc1ncc(Cn2cc(CSc3nnc(-c4sc(N)nc4C(F)(F)F)n3N)nn2)c(N)n1 |
| 7.59 µM | Cc1ncc(Cn2cc(CSc3nnc(-c4ccc([N+](=O)[O-])cc4)o3)nn2)c(N)n1 |
| 9.11 µM | Cc1ncc(Cn2cc(CSc3nnc(-c4ccc(F)cc4)o3)nn2)c(N)n1 |
| 7.08 µM | Cc1ncc(Cn2cc(CSc3nnc(-c4ccc(Cl)cc4)o3)nn2)c(N)n1 |
| 11.1 µM | CNc1nc(C)c(-c2nnc(SCc3cn(Cc4cnc(C)nc4N)nn3)n2N)s1 |

test system: not listed separately; test: Antibacterial activity against Synechocystis sp. PCC 6803 at 10 uM; assay type: functional

| SMILES | inhibition at 10 µM |
| --- | --- |
| Cc1ncc(Cn2cc(COc3ccc([N+](=O)[O-])cc3)nn2)c(N)n1 | < 30% |
| Cc1ncc(Cn2cc(COc3ccccc3)nn2)c(N)n1 | < 30% |
| Cc1ncc(Cn2cc(COc3ccc(Cl)cc3)nn2)c(N)n1 | < 30% |
| Cc1ncc(Cn2cc(COc3ccccc3[N+](=O)[O-])nn2)c(N)n1 | < 30% |
| Cc1ncc(Cn2cc(COc3ccc(Cl)cc3Cl)nn2)c(N)n1 | < 30% |
| Cc1ncc(Cn2cc(CSc3nnc(-c4sc(N)nc4C(F)(F)F)n3N)nn2)c(N)n1 | 90% |
| Cc1ncc(Cn2cc(CSc3nnc(-c4ccc(F)cc4)o3)nn2)c(N)n1 | 90% |
| Cc1ncc(Cn2cc(CSc3nnc(-c4ccc(Cl)cc4)o3)nn2)c(N)n1 | 90% |
| CNc1nc(C)c(-c2nnc(SCc3cn(Cc4cnc(C)nc4N)nn3)n2N)s1 | 90% |

test system: not listed separately; test: Antibacterial activity against Synechocystis sp. PCC 6803; assay type: functional

| SMILES | EC50 |
| --- | --- |
| Cc1ncc(Cn2cc(COc3ccccc3)nn2)c(N)n1 | > 50 µM |
| Cc1ncc(Cn2cc(COc3ccc(Cl)cc3)nn2)c(N)n1 | > 50 µM |
| Cc1ncc(Cn2cc(COc3ccccc3[N+](=O)[O-])nn2)c(N)n1 | > 50 µM |
| Cc1ncc(Cn2cc(CSc3nnc(-c4ccccc4Cl)o3)nn2)c(N)n1 | 2.28 µM |
| Cc1ncc(Cn2cc(COc3ccc(Cl)cc3Cl)nn2)c(N)n1 | > 50 µM |
| Cc1ncc(Cn2cc(CSc3nnc(-c4ccccc4F)o3)nn2)c(N)n1 | 8.05 µM |
| Cc1ncc(Cn2cc(CSc3nnc(-c4ccc(Cl)cc4Cl)o3)nn2)c(N)n1 | 5.99 µM |

Second part, the compound after the results:

| EC50 | SMILES |
| --- | --- |
| > 50 µM | Cc1ncc(Cn2cc(COc3ccc([N+](=O)[O-])cc3)nn2)c(N)n1 |
| 3.24 µM | Cc1ncc(Cn2cc(CSc3nnc(-c4sc(N)nc4C(F)(F)F)n3N)nn2)c(N)n1 |
| 9.04 µM | Cc1ncc(Cn2cc(CSc3nnc(-c4ccc([N+](=O)[O-])cc4)o3)nn2)c(N)n1 |
| 5.34 µM | Cc1ncc(Cn2cc(CSc3nnc(-c4ccc(F)cc4)o3)nn2)c(N)n1 |
| 5.25 µM | Cc1ncc(Cn2cc(CSc3nnc(-c4ccc(Cl)cc4)o3)nn2)c(N)n1 |
| 2.99 µM | CNc1nc(C)c(-c2nnc(SCc3cn(Cc4cnc(C)nc4N)nn3)n2N)s1 |
